# Test results: ChEMBL document CHEMBL1132160, “Structure-antiviral activity relationship in the series of pyrimidine and purine N-[2-(2-phosphonomethoxy)ethyl] nucleotide analogues. 1. Derivatives substituted at the carbon atoms of the base” (J Med Chem, 1999); call rule not given here
# Legend:
# [1] = tested on: HEL; assay: Compound was evaluated for inhibitory activity against cytomegalovirus (CMV) AD 169 strain; NA=not active; type: functional, cell-based, Homo sapiens
# In short: (§1)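 HEL cell cultures, grown to confluence, received 100 CCID50 of virus. After 1 h adsorption, the inoculum was removed and the cultures were incubated with serial concentrations of compound (400, 200, 100, ... μg/mL).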
# [2] = tested on: Human alphaherpesvirus 2; assay: Inhibitory activity against herpes simplex virus type 2 (HSV-2) G strain.; type: functional, organism-based
# In short: (§2)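 Confluent E6SM cell cultures were inoculated with 100 CCID50 of virus and allowed 1 h for adsorption. Residual virus was then removed, and the cells were incubated with test compound at 400, 200, 100, ... μg/mL. Viral cytopathicity was scored once it reached completion in untreated infected controls.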
# [3] = tested on: Human alphaherpesvirus 1; assay: Inhibitory activity against herpes simplex virus type 1 (HSV-1) F strain; type: functional, organism-based; in short: as §2
# [4] = tested on: Human alphaherpesvirus 2; assay: Inhibitory activity against herpes simplex virus type 2 (HSV-2) 196 strain.; type: functional, organism-based; in short: as §2
# [5] = tested on: Human alphaherpesvirus 1; assay: Iactivity against herpes simplex virus type 1 (HSV-1) McIntyre strain.; type: functional, organism-based; in short: as §2
# [6] = tested on: Human immunodeficiency virus 2; assay: Inhibitory activity against human immunodeficiency virus type 2 (HIV-2) induced cytopathogenicity in MT-4 cells; type: functional, organism-based; settings: Human immunodeficiency virus 2, MT4
# [7] = tested on: E6SM; assay: Inhibitory activity against herpes simplex virus type 2 (HSV-2) Lyons strain.; type: functional, cell-based, Homo sapiens; in short: as §2
# [8] = tested on: Vaccinia virus; assay: Inhibitory activity against vaccinia virus (VV).; type: functional, organism-based, Orthopoxvirus vaccinia
# In short: (§3)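 Confluent E6SM cell cultures were inoculated with 100 CCID50 of virus and left for 1 h adsorption, then residual virus was removed. Cultures were incubated with test compound at serial concentrations (400, 200, 100, ... μg/mL). Virus-induced cytopathicity was scored once it reached completion in untreated infected control cultures.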
# [9] = tested on: E6SM; assay: Compound was evaluated for inhibitory activity against herpes simplex virus type 1 thymidine kinase (HSV-1 TK-) B2006 strain; NA=not active; type: functional, cell-based, Homo sapiens; in short: as §2
# [10] = Inhibitory activity against murine sarcoma virus induced transformation of murine C3H/3T3 embryo fibroblasts; type: functional, Mus musculus
# In short: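 Murine C3H/3T3 embryo fibroblasts were seeded at 5 × 10⁵ cells/mL. After 24 h they were infected with 80 focus-forming units of MSV for 90–120 min at 37 °C. The medium was then replaced with fresh medium containing various compound concentrations, and transformation was examined microscopically after 6 days.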
# [11] = tested on: Human alphaherpesvirus 1; assay: Inhibitory activity against herpes simplex virus type 1 thymidine kinase (HSV-1 TK-) VMW 1837 strain.
# [12] = tested on: Human immunodeficiency virus 1; assay: Inhibitory activity of compound against human immunodeficiency virus type 1 (HIV-1) induced cytopathogenicity in MT-4 cells; type: functional, organism-based; settings: Human immunodeficiency virus 1, MT4
# In short: (§4)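 Human MT-4 cells (~4 × 10⁵ cells/mL) were infected with 100 CCID50 of HIV-1 (IIIB)/mL and seeded into wells containing compound dilutions. After 5 days at 37 °C, viable cells were counted by trypan blue exclusion in a blood cell counting chamber.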
# [13] = tested on: HEL; assay: Compound was evaluated for inhibitory activity against varicella zoster virus thymidine kinase (VZV TK+) OKA strain; NA=Not Active; type: functional, cell-based, Homo sapiens; in short: as §1
# [14] = tested on: HEL; assay: Compound was evaluated for inhibitory activity against varicella zoster virus thymidine kinase (VZV TK-) 07/1 strain; NA=not active; type: functional, cell-based, Homo sapiens
# [15] = tested on: HEL; assay: Compound was evaluated for inhibitory activity against varicella zoster virus thymidine kinase (VZV TK+) YS strain; NA=not active; type: functional, cell-based, Homo sapiens; in short: as §1
# [16] = tested on: Human alphaherpesvirus 1; assay: Inhibitory activity against herpes simplex virus type 1 (HSV-1) KOS strain.; type: functional, organism-based; in short: as §2
# [17] = tested on: Vaccinia virus; assay: Compound was evaluated for inhibitory activity against vaccinia virus (VV); NA=not active; type: functional, organism-based, Orthopoxvirus vaccinia; in short: as §3
# [18] = tested on: HEL; assay: Compound was evaluated for inhibitory activity against cytomegalovirus (CMV) Davis strain; NA=Not Active; type: functional, cell-based, Homo sapiens; in short: as §1
# [19] = tested on: Human alphaherpesvirus 1; assay: Inhibition of herpes simplex virus type 1 (HSV-1) F strain; type: functional, organism-based; in short: as §2
# [20] = Inhibitory activity against herpes simplex virus type 2 (HSV-2) 196 strain; type: functional; in short: as §2
# [21] = tested on: Cytomegalovirus; assay: Inhibitory activity against cytomegalovirus (CMV) Davis strain; type: functional, organism-based; settings: Human betaherpesvirus 5; in short: as §1
# [22] = tested on: MT4; assay: Inhibitory activity of compound against human immunodeficiency virus type 1 (HIV-1) induced cytopathogenicity in MT-4 cells; NA=Not Active; type: functional, cell-based; in short: as §4
# [23] = tested on: Cytomegalovirus; assay: Inhibitory activity against cytomegalovirus (CMV) AD 169 strain; type: functional, organism-based; settings: Human betaherpesvirus 5; in short: as §1
# [24] = tested on: Human alphaherpesvirus 1; assay: Inhibitory activity against herpes simplex virus type 1 (HSV-1) KOS strain; type: functional, organism-based; in short: as §2
# [25] = tested on: Human alphaherpesvirus 2; assay: Inhibitory activity against herpes simplex virus type 2 (HSV-2) G strain; type: functional, organism-based; in short: as §2
# [26] = tested on: Human immunodeficiency virus 1; assay: Inhibition of human immunodeficiency virus type 1 (HIV-1) induced cytopathogenicity in CEM cells; type: functional, organism-based; settings: Human immunodeficiency virus 1, CCRF-CEM
# In short: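 CEM cells (~3 × 10⁵ cells/mL) were infected with 100 CCID50 of HIV-1 (IIIB)/mL and plated with dilutions of compound. After 4 days at 37 °C, giant cell formation was assessed microscopically.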
# [27] = tested on: Human alphaherpesvirus 2; assay: Inhibitory activity against herpes simplex virus type 2 (HSV-2) Lyons strain; type: functional, organism-based; in short: as §2
# [28] = tested on: Human alphaherpesvirus 1; assay: Inhibitory activity against herpes simplex virus type 1 (HSV-1) McIntyre strain; type: functional, organism-based; in short: as §2
# [29] = tested on: Human immunodeficiency virus 2; assay: Inhibition of human immunodeficiency virus type 2 (HIV-2) induced cytopathogenicity in CEM cells; type: functional, organism-based; settings: Human immunodeficiency virus 2, CCRF-CEM
# [30] = tested on: Vaccinia virus; assay: Inhibitory activity against vaccinia virus (VV); type: functional, organism-based; settings: Orthopoxvirus vaccinia; in short: as §3
# [31] = tested on: Human immunodeficiency virus 1; assay: Antiviral activity against human immunodeficiency virus type-1 (HIV-1) in MT-4 cells; type: functional, organism-based; settings: Human immunodeficiency virus 1, MT4; in short: as §4
# [32] = tested on: MT4; assay: Antiviral activity against human immunodeficiency virus type 2 (HIV-2) in MT-4 cells; type: functional, cell-based
SMILES,EC50 [1],EC50 [2],EC50 [3],EC50 [4],EC50 [5],EC50 [6] [µg/mL],EC50 [7],EC50 [8],EC50 [9],EC50 [10] [µg/mL],EC50 [11],EC50 [12] [µg/mL],EC50 [13],EC50 [14],EC50 [15],EC50 [16],EC50 [18],EC50 [21] [µg/mL],EC50 [23] [µg/mL],EC50 [25] [µg/mL],further results
CCOP(=O)(COCCn1cnc2c(N)nc(N)nc21)OCC,Not Active,Not Active,Not Active,Not Active,Not Active,> 400,Not Active,Not Active,Not Active,> 200,Not Active,> 400,Not Active,Not Active,Not Active,Not Active,–,–,–,–,–
Cc1cn(CCOCP(=O)(O)O)c(=O)nc1N,Not Active,Not Active,Not Active,Not Active,Not Active,–,Not Active,–,Not Active,> 200,Not Active,> 100,Not Active,Not Active,Not Active,Not Active,Not Active,–,–,–,EC50 [17]: Not Active
Nc1ccn(CCOCP(=O)(O)O)c(=O)n1,–,–,–,–,Not Active,–,Not Active,–,Not Active,> 200,–,–,–,–,–,–,–,70,75,300,EC50 [19]: 300 µg/mL; EC50 [20]: 300 µg/mL; EC50 [22]: Not Active; EC50 [24]: 300 µg/mL
CCOP(=O)(O)COCCn1cnc2c(N)ncnc21,Not Active,–,–,–,–,–,–,–,–,120,–,–,–,–,–,Not Active,Not Active,–,–,70,EC50 [19]: 150 µg/mL; EC50 [26]: > 100 µg/mL; EC50 [27]: 150 µg/mL; EC50 [28]: 300 µg/mL; EC50 [20]: 150 µg/mL; EC50 [29]: > 100 µg/mL
Nc1ccnc2c1ncn2CCOCP(=O)(O)O,–,–,–,–,–,–,–,–,–,13.8,–,–,–,–,–,–,–,> 400,> 400,> 400,EC50 [22]: Not Active; EC50 [30]: > 400 µg/mL; EC50 [24]: > 400 µg/mL
Cc1ncnc2c1ncn2CCOCP(=O)(O)O,–,Not Active,Not Active,Not Active,Not Active,–,Not Active,Not Active,Not Active,> 200,Not Active,> 400,Not Active,Not Active,Not Active,Not Active,–,200,100,–,–
Nc1nc(S)c2ncn(CCOCP(=O)(O)O)c2n1,–,–,–,–,–,–,–,–,–,1,–,–,–,–,–,–,–,–,–,–,EC50 [31]: 9.5 µg/mL; EC50 [32]: 8.9 µg/mL
CC(C)OP(=O)(COCCn1ncc(N)nc1=O)OC(C)C,–,Not Active,Not Active,Not Active,Not Active,–,Not Active,Not Active,–,> 100,Not Active,–,–,–,–,Not Active,–,> 100,> 100,–,EC50 [22]: Not Active
CCOP(=O)(O)COCCn1cnc2c(N)nc(N)nc21,Not Active,–,–,–,–,> 400,–,–,–,> 200,–,> 100,–,–,–,–,Not Active,–,–,70,EC50 [19]: 200 µg/mL; EC50 [27]: 150 µg/mL; EC50 [28]: 300 µg/mL; EC50 [20]: 300 µg/mL; EC50 [30]: > 400 µg/mL; EC50 [24]: 300 µg/mL
CSc1ncnc2c1ncn2CCOCP(=O)(O)O,–,Not Active,Not Active,Not Active,Not Active,> 400,Not Active,Not Active,Not Active,> 200,Not Active,> 200,–,–,–,Not Active,–,> 400,> 400,–,–
Nc1ncnc2c1nc(Br)n2CCOCP(=O)(O)O,–,Not Active,Not Active,Not Active,Not Active,> 100,Not Active,Not Active,Not Active,> 200,Not Active,> 100,–,–,–,Not Active,–,> 50,> 50,–,EC50 [26]: > 100 µg/mL; EC50 [29]: > 100 µg/mL
CC(C)OP(=O)(COCCn1ccc(O)cc1=O)OC(C)C,Not Active,Not Active,Not Active,Not Active,Not Active,–,Not Active,Not Active,–,–,Not Active,> 200,Not Active,Not Active,Not Active,Not Active,Not Active,–,–,–,–
